Reference: ChEMBL document CHEMBL1136377, “2,4-disubstituted pyrimidines: a novel class of KDR kinase inhibitors” (Bioorg Med Chem Lett, 2003)
Values belong to the compound of their own block, whether it stands above or below them.

Legend:
[1] = target: T1, Vascular endothelial growth factor receptor 2 (Homo sapiens, UniProt P35968); test: Biochemical inhibition of phosphorylation of a poly-Glu/Tyr (4:1) peptide substrate by isolated vascular endothelial growth factor receptor 2 (cloned and expressed as a GST-fusion protein).
[2] = target: T2, Vascular endothelial growth factor receptor (Homo sapiens, UniProt P17948+P35916+P35968); test: Inhibition of VEGFstimulated mitogenesis in human umbilical vein endothelial cells; format: functional, cell-based; details: endothelial cell
[3] = target: T1, Vascular endothelial growth factor receptor 2; test: Biochemical inhibition of phosphorylation of a poly-Glu/Tyr (4:1) peptide substrate by isolated vascular endothelial growth factor receptor 2 (cloned and expressed as a GST-fusion protein)
[4] = target: Vascular endothelial growth factor receptor 1 and 2 (Flt-1 and KDR) (Homo sapiens) (UniProt P17948+P35968); test: Selectivity for VEGF-receptor 2 (KDR) over VEGF-receptor 1 (FLT-1); format: protein assay
[5] = target: Vascular endothelial growth factor receptor 2 and 3 (KDR and Flt-4) (Homo sapiens) (UniProt P35916+P35968); test: Selectivity for VEGF-receptor 2 (KDR) over VEGF-receptor 3 (FLT-4); format: protein assay
Vascular endothelial growth factor receptor 2 and 3 (KDR and Flt-4) (Homo sapiens), sequence (P35916 whole entry, looked up): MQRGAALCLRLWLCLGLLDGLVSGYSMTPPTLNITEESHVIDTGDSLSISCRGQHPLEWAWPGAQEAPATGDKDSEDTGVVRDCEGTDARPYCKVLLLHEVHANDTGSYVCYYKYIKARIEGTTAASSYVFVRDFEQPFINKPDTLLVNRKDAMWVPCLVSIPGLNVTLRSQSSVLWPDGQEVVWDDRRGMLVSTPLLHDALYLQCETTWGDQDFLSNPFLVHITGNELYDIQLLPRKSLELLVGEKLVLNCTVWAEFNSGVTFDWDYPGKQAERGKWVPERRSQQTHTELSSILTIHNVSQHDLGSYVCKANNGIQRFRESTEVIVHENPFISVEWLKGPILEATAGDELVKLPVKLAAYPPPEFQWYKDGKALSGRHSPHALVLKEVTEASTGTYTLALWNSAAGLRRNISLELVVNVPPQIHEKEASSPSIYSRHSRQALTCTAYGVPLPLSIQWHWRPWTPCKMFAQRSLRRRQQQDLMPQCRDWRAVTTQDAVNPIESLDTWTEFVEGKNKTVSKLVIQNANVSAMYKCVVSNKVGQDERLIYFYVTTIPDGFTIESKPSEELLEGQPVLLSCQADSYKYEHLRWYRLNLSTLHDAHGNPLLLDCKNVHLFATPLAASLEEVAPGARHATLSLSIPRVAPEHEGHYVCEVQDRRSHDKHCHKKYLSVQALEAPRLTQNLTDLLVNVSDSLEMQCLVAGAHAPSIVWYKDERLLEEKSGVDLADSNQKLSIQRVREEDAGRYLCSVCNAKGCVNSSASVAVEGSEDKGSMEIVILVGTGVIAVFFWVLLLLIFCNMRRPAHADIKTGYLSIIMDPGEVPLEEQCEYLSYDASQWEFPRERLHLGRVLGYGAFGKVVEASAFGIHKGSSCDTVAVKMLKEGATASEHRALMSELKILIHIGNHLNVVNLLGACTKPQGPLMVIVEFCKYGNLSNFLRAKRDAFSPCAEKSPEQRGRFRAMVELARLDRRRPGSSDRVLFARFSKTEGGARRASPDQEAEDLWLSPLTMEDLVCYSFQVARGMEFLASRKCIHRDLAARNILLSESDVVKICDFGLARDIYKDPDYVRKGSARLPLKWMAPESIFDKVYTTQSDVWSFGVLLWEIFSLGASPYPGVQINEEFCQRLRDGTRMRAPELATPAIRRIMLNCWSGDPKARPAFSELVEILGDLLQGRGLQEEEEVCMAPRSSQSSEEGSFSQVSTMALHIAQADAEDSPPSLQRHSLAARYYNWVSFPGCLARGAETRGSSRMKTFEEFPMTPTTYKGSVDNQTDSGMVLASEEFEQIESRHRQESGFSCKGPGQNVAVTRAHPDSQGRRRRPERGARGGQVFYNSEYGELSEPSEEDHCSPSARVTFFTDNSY
Vascular endothelial growth factor receptor 2 and 3 (KDR and Flt-4) (Homo sapiens), sequence (P35968 whole entry, looked up): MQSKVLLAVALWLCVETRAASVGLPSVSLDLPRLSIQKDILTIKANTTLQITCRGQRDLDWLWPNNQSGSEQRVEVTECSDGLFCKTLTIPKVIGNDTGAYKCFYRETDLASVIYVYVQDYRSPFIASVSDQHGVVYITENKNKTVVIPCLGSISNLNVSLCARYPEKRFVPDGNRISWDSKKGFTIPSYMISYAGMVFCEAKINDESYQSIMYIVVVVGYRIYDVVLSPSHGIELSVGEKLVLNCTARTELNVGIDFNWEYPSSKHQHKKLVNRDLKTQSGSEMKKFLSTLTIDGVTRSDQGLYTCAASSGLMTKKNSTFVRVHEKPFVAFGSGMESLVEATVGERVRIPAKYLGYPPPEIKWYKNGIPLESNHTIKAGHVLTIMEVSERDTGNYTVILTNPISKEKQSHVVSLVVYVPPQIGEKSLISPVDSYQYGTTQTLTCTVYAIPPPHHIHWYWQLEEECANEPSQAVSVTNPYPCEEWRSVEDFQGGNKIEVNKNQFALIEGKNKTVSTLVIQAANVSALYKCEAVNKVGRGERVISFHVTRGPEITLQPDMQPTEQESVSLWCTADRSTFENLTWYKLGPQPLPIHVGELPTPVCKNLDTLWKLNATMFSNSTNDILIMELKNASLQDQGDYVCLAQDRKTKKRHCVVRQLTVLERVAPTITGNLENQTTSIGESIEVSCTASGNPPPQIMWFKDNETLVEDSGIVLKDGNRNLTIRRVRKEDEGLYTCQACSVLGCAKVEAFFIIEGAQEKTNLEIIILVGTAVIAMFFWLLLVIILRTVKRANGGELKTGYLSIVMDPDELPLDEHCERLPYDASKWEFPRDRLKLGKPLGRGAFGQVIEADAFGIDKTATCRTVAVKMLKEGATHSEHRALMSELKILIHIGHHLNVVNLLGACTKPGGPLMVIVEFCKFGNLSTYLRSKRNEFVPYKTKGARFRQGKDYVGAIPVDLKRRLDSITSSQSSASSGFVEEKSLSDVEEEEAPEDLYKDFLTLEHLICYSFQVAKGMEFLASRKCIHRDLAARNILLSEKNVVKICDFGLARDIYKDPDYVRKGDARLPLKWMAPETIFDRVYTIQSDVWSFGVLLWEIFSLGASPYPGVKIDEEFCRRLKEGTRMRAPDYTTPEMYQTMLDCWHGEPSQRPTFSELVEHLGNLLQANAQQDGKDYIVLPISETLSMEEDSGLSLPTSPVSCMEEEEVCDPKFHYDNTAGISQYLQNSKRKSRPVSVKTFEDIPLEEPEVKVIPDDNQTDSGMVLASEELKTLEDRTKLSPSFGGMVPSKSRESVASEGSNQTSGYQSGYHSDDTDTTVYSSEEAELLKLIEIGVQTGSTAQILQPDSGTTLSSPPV

[6] = target: T2, Vascular endothelial growth factor receptor; test: Inhibition of VEGF-stimulated mitogenesis in human umbilical vein endothelial cells at 500 nM; format: functional, cell-based; details: Endothelial cell
[7] = target: VEGF-receptor 2 and tyrosine-protein kinase SRC (Homo sapiens) (UniProt P12931+P35968); test: Selectivity for VEGF-receptor (KDR) over c-SRC; format: protein assay
VEGF-receptor 2 and tyrosine-protein kinase SRC (Homo sapiens), sequence (P12931 whole entry, looked up): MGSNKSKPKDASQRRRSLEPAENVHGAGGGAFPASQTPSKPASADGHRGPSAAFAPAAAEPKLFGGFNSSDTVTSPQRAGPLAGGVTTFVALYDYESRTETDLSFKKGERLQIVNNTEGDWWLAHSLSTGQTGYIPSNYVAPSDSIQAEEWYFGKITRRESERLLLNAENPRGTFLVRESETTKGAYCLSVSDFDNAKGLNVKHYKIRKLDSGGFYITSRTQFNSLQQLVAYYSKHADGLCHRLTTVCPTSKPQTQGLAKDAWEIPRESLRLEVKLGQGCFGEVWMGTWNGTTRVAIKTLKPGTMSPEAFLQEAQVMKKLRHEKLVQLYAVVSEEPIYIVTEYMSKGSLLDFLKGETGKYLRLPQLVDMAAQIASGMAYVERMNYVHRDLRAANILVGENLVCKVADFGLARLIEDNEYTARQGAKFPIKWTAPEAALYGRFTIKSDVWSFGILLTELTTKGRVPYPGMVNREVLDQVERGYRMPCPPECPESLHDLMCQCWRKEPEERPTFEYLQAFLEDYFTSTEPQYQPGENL
VEGF-receptor 2 and tyrosine-protein kinase SRC (Homo sapiens), sequence (P35968 whole entry, looked up): as the sequence (P35968 whole entry, looked up) above

[8] = target: VEGF-receptor 2 and Fibroblast growth factor receptor 1 (Homo sapiens) (UniProt P35968+P11362); test: Selectivity for VEGF-receptor 2 (KDR) over FGF-receptor 1; format: protein assay
[9] = target: VEGF-receptor 2 and Fibroblast growth factor receptor 2 (Homo sapiens) (UniProt P35968+P21802); test: Selectivity for VEGF-receptor 2 (KDR) over FGF-receptor 2; format: protein assay
[10] = target: VEGF-receptor 2 and PDGF-receptor beta (KDR and PDGFR beta) (Homo sapiens) (UniProt P09619+P35968); test: Selectivity for VEGF-receptor 2 (KDR) over PDGF-receptor beta; format: protein assay
[11] = target: T2, Vascular endothelial growth factor receptor; test: Inhibition of VEGFstimulated mitogenesis in human umbilical vein endothelial cells.; format: functional, cell-based; details: endothelial cell
[12] = Volume distribution constant was determined; format: ADME, organism-based, Canis lupus familiaris; details: dog, in vivo; read-out: Vdss
[13] = Partition coefficient (logP); format: physicochemical; details: octanol/water
Procedure, shortened: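 Partition coefficient measured by HPLC analysis of an octanol/phosphate buffer (pH 7.4) system.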

[14] = Half life period was determined; format: ADME, organism-based, Canis lupus familiaris; details: dog, in vivo
[15] = Plasma clearance was determined; format: ADME, organism-based, Canis lupus familiaris; details: dog

IC50 [1]: 77 nM
SMILES: FC(F)(F)c1cc(Nc2nccc(-n3ccnc3-c3ccccc3)n2)cc(C(F)(F)F)c1

IC50 [1]: 6830 nM
SMILES: c1ccc(-c2nccn2-c2ccnc(Nc3ccccn3)n2)cc1

IC50 [2]: 303 nM | IC50 [1]: 10 nM
SMILES: FC(F)(F)c1cccc(Nc2nccc(-n3ccnc3-c3ccccc3)n2)c1

IC50 [1]: 279 nM
SMILES: Cc1ccc(Nc2nccc(-n3ccnc3-c3ccccc3)n2)cc1

IC50 [2]: 23 nM | IC50 [3]: 9 nM
SMILES: Cc1cc(CO)cc(Nc2nccc(-n3ccnc3-c3ccccc3)n2)c1

IC50 [1]: 273 nM
SMILES: c1ccc(-c2nccn2-c2ccnc(Nc3ccncc3)n2)cc1

IC50 [1]: 450 nM
SMILES: Cc1cc(C)cc(Nc2nccc(-n3cc(C)nc3-c3ccccc3)n2)c1

IC50 [1]: 26 nM
SMILES: Clc1cc(Cl)cc(Nc2nccc(-n3ccnc3-c3ccccc3)n2)c1

IC50 [1]: 19000 nM
SMILES: COc1cc(Nc2nccc(-n3ccnc3-c3ccccc3)n2)cc(C(F)(F)F)c1

IC50 [1]: 1810 nM
SMILES: Cc1cc(C)cc(Nc2cc(-n3ccnc3-c3ccccc3)ncn2)c1

IC50 [2]: 88 nM | IC50 [1]: 20 nM
SMILES: COc1cccc(Nc2nccc(-n3ccnc3-c3ccccc3)n2)c1

IC50 [1]: 289 nM
SMILES: COc1ccccc1Nc1nccc(-n2ccnc2-c2ccccc2)n1

Selectivity [4]: 13 | Selectivity [5]: 5 | inhibition [6]: 8% | IC50 [1]: 105 nM | Selectivity [7]: 11 | Selectivity [8]: 295
SMILES: c1ccc(Nc2nccc(-n3ccnc3-c3ccccc3)n2)cc1

IC50 [2]: 396 nM | IC50 [1]: 32 nM
SMILES: CC(=O)N1CCN(Cc2cc(C)cc(Nc3nccc(-n4ccnc4-c4ccccc4)n3)c2)CC1

IC50 [1]: 3080 nM
SMILES: Cc1ccccc1Nc1nccc(-n2ccnc2-c2ccccc2)n1

Selectivity [9]: 686 | Selectivity [4]: 103 | Selectivity [5]: 13 | Selectivity [10]: 22 | IC50 [1]: 18 nM | Selectivity [7]: 11 | IC50 [11]: 151 nM | Selectivity [8]: 1020
SMILES: Cc1cccc(Nc2nccc(-n3ccnc3-c3ccccc3)n2)c1

IC50 [1]: 25 nM
SMILES: Clc1cccc(Nc2nccc(-n3ccnc3-c3ccccc3)n2)c1

IC50 [1]: 892 nM
SMILES: Cc1cc(C)cc(Nc2cc(-n3ccnc3-c3ccccc3)ccn2)c1

IC50 [2]: 26 nM | IC50 [1]: 5 nM
SMILES: Cc1cc(Nc2nccc(-n3ccnc3-c3ccccc3)n2)cc(C(F)(F)F)c1

IC50 [2]: 22 nM | IC50 [1]: 5 nM
SMILES: COc1cc(Nc2nccc(-n3ccnc3-c3ccccc3)n2)cc(OC)c1

IC50 [1]: 392 nM
SMILES: COc1ccc(Nc2nccc(-n3ccnc3-c3ccccc3)n2)cc1

Selectivity [9]: 261 | Vd [12]: 1.11 L/kg | Selectivity [4]: 30 | Selectivity [5]: 5 | logP [13]: 3.74 | Selectivity [10]: 6 | half-life [14]: 42.6 min | IC50 [1]: 6 nM | Selectivity [7]: 10 | IC50 [11]: 19 nM | Selectivity [8]: 606 | clearance [15]: 30.1 mL/min/kg
SMILES: Cc1cc(C)cc(Nc2nccc(-n3ccnc3-c3ccccc3)n2)c1

IC50 [1]: 3570 nM
SMILES: [O-][n+]1cccc(Nc2nccc(-n3ccnc3-c3ccccc3)n2)c1

IC50 [1]: 340 nM
SMILES: c1ccc(-c2nccn2-c2ccnc(Nc3cccnc3)n2)cc1
